Shown are actives, neighbours in structure and some others; about 2.3% of the full set was active somewhere.
TRPC4 act = activators of mouse TRPC4 channel, primary screen, Fluo4 calcium, HEK293 TRPC4beta/mu-opioid cells; Short transient receptor potential channel 4 (Mus musculus), Q9QUQ5; Fluo4 calcium fluorescence; stronger effect = higher value; B-score at 10 µM; hit rate 0.49% among 310,000; AID 2237, 2010;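 active = B-score above 5 SD of library B-scores, and initial fluorescence ratio not above library mean plus 5 SD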;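 note: positive B-score marks a calcium rise read as TRPC4 activation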
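Assay system: HEK293 stable line with TRPC4beta plus mu-opioid receptor; schedule: 45 min room-temperature Fluo4 loading, 110 s read; technique: kinetic Fluo4 calcium fluorescence; evaluation: integrated baseline-normalised fluorescence ratio, converted to per-well B score; controls: buffer (low) and maximal DAMGO (high)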
TRPC4 block = inhibitors of mouse TRPC4 channel, primary screen, Fluo4 calcium, HEK293 TRPC4beta/mu-opioid cells; Short transient receptor potential channel 4 (Mus musculus), Q9QUQ5; DAMGO-evoked Fluo4 calcium flux; stronger effect = lower value; B-score at 10 µM; hit rate 0.39% among 300,000;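 active = B-score over 3 SD under the library average, no early fluorescence shift, positive overall ratio signal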
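Assay system: HEK293 cells with stable TRPC4beta plus mu-opioid receptor expression. Dosing: single dose. Measured by: Fluo4 Ca2+ flux fluorescence. Also added: DAMGO in two steps, submaximal then maximal. Read-out: B score from integrated Fluo4 fluorescence ratio.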
TRPC4 potent = positive allosteric modulators of TRPC4, primary screen, cell-based, mouse TRPC4beta, HEK293 mu-opioid, Fluo-4 calcium; hit rate 0.42% among 310,000; B-score at 10 µM; DAMGO EC20, Fluo-4 Ca2+ flux; stronger effect = higher value; Short transient receptor potential channel 4 (Mus musculus), Q9QUQ5;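 active = B-score of calcium response area above 5 SD of library B-scores, with initial fluorescence ratio within 5 SD of library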
TRPC6 inhibitor = mouse TRPC6 channel inhibitors, primary screen, cell-based, HEK293, membrane potential dye | B-score at 10 µM | ACh-evoked depolarization; stronger effect = lower value | AID 2553, 2010 | hit rate 1.1% among 310,000;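 active = B-score under library mean minus 3 SD, initial fluorescence not abnormally high, positive integrated signal ratio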;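 note: B-score derived from integrated fluorescence ratio over the kinetic read; more negative B-score means stronger inhibition of depolarization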
Target sequence (Q61143 whole entry, looked up): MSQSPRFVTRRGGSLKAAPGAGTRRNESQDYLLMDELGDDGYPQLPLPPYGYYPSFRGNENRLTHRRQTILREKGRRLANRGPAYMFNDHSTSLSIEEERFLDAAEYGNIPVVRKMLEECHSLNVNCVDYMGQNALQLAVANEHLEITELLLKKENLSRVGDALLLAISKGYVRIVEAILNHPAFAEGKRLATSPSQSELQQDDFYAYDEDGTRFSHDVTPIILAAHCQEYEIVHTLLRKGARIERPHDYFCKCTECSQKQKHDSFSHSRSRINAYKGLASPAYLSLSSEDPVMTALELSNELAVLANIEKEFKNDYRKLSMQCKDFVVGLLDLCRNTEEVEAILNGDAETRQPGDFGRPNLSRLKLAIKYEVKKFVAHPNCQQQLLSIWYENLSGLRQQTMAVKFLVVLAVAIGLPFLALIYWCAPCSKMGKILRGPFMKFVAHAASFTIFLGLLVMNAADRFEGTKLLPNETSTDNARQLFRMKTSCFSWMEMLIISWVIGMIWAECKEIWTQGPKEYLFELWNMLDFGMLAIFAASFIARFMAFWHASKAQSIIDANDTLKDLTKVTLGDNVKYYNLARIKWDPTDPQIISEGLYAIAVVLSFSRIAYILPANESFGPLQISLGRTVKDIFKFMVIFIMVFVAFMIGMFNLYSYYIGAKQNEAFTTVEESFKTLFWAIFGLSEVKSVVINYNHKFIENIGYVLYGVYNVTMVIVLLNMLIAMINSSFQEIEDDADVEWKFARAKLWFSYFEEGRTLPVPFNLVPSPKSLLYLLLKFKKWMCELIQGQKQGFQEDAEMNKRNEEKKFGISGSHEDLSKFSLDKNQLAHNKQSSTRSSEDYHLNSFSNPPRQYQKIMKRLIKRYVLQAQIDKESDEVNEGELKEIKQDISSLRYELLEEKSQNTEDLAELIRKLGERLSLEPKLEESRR
TRPC6 activator = mouse TRPC6 channel activators, primary screen, cell-based, HEK293, membrane potential dye; HEK293-TRPC6 membrane potential dye fluorescence; stronger effect = higher value; AID 2550, 2010; B-score at 10 µM; Short transient receptor potential channel 6 (Mus musculus), Q61143; hit rate 0.13% among 310,000;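 active = B-score of the integrated fluorescence ratio above library mean plus 3 SD, and starting fluorescence ratio within library mean plus 5 SD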;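 note: higher score means more depolarization so channel activation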
HEK293 TRPC6 ctr = parental HEK293 membrane potential modulation, confirmation, counter-screen for TRPC6 modulator project, cell-based. membrane potential dye fluorescence. shares compounds with TRPC6 inhibitor. hit rate 51% among 2,400. membrane potential signal change, % at 10 µM;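 active = membrane potential signal moves up or down beyond 5 SD from buffer-only wells, on both duplicate plates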
HEK293 MPD ctr 2 = second counter-screen for TRPC6 modulators: effect in parental HEK293 cells; membrane potential dye fluorescence; after compound, maximal acetylcholine stimulation; inhibition, % at 10 µM; hit rate 14% among 2,400; shares compounds with TRPC6 inhibitor; AID 488926;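 active = membrane potential signal drops by more than 5 SD from the mean control signal, in both duplicate plates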
TRPC4/MOR mod = TRPC4 modulation by TRPC6 hit compounds, confirmation, selectivity assay for TRPC6 modulator project, cell-based, HEK293 TRPC4/mu-opioid, membrane potential dye, mouse. shares compounds with TRPC6 inhibitor. membrane potential fluorescence. percent change from control (negative = decrease, positive = increase), % at 10 µM. hit rate 69% among 2,400. AID 488927, 2010;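 active = membrane potential signal moved up or down beyond 5 SD of buffer control wells, in both duplicate plates, actives on both sides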
TRPC4 ctr inh 2 = mouse TRPC4 off-target activity of TRPC6 modulators, second screen | AID 488928 | inhibition, % at 10 µM | HEK293 TRPC4/mu-opioid, membrane potential dye fluorescence; stimulated with maximal-effect DAMGO | shares compounds with TRPC6 inhibitor | hit rate 55% among 2,400;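 active = drop in membrane potential signal beyond 5 SD of the control wells in both duplicate plates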;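 note: TRPC4 counter screen for TRPC6 hits run under conditions tuned for TRPC6 not TRPC4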
TRPC6 inh conf = mouse TRPC6 channel inhibitors, confirmation, HEK293 cells, membrane potential dye, duplicate | shares compounds with TRPC6 inhibitor | ACh-evoked depolarization | inhibition, % at 10 µM | hit rate 43% among 3,300 | AID 488960, 2010;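 active = fluorescence ratio falls more than 5 SD below the full-stimulation control mean, in both duplicate runs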;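 note: integrated fluorescence ratio of peak minus minimum over baseline after agonist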
TRPC6 act confirm = mouse TRPC6 channel activators, confirmation, HEK293 cells, membrane potential dye, duplicate | shares compounds with TRPC6 inhibitor | HEK293-TRPC6 membrane potential dye fluorescence, FDSS | activation, % at 10 µM | hit rate 11% among 2,800;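 active = ratio signal rise beyond 5 SD above unstimulated control wells' mean, seen in both duplicate runs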
Of the large screens only hits and unclear results are named; the others gave an inactive call (follow-up assays come after a bar, where shown).

CCOc1ccc(CNCCc2ccc(S(N)(=O)=O)cc2)cc1	none
COc1ccccc1CCNC(=O)C(=O)NCC1OCCN1C(=O)c1ccc(Cl)cc1 (stereo not given)	none
COc1ccc(-n2c(-c3ccc(Br)cc3)c[n+]3c2SC(C)C3)cc1 (stereo not given)	TRPC6 inhibitor -5.9 | HEK293 TRPC6 ctr -142% | HEK293 MPD ctr 2 80% | TRPC4/MOR mod -21% | TRPC4 ctr inh 2 42% | TRPC6 inh conf 48% | TRPC6 act confirm inactive
Cc1ccc(Nc2c(-c3ccccc3O)nc3cnccn23)cc1	TRPC6 inhibitor -6.6 | HEK293 TRPC6 ctr inactive | HEK293 MPD ctr 2 inactive | TRPC4/MOR mod -11% | TRPC4 ctr inh 2 68% | TRPC6 inh conf inactive | TRPC6 act confirm inactive
CCCC(=O)NC(c1ccc(C(C)C)cc1)c1ccc2cccnc2c1O (stereo not given)	TRPC6 inhibitor -6.4 | HEK293 TRPC6 ctr inactive | HEK293 MPD ctr 2 inactive | TRPC4/MOR mod inactive | TRPC4 ctr inh 2 inactive | TRPC6 inh conf inactive | TRPC6 act confirm inactive
COC(=O)CN1C(=O)S/C(=C/c2ccc(N3CCCCC3)o2)C1=O	TRPC6 activator 13 | HEK293 TRPC6 ctr 162% | HEK293 MPD ctr 2 inactive | TRPC4/MOR mod 90% | TRPC4 ctr inh 2 inactive | TRPC6 inh conf inactive | TRPC6 act confirm 35%
Cc1ccc2[nH]c3c(c2c1)CNCC3	none
CNc1nc(NCc2ccccc2)c2ccccc2n1	TRPC4 block -6, TRPC6 inhibitor -5.27 | HEK293 TRPC6 ctr -110.5% | HEK293 MPD ctr 2 inactive | TRPC4/MOR mod -26.0% | TRPC4 ctr inh 2 78.5% | TRPC6 inh conf 53.5% | TRPC6 act confirm inactive
NCCCCCc1nnc(SC/C=C/c2ccccc2)o1	TRPC6 inhibitor -5.55 | HEK293 TRPC6 ctr 101.5% | HEK293 MPD ctr 2 inactive | TRPC4/MOR mod 17.5% | TRPC4 ctr inh 2 inactive | TRPC6 inh conf inactive
CCOc1ccc(NC(=S)N(CCCN2CCCC2)Cc2cccn2Cc2ccc(Cl)cc2)cc1	TRPC6 inhibitor -5.2 | HEK293 TRPC6 ctr inactive | HEK293 MPD ctr 2 inactive | TRPC4/MOR mod inactive | TRPC4 ctr inh 2 53% | TRPC6 inh conf inactive | TRPC6 act confirm inactive
CCCn1ncc(CN2CCCC(C(=O)c3cccc(OC(C)C)c3)C2)c1C (stereo not given)	TRPC6 inhibitor -5.3 | HEK293 TRPC6 ctr 118% | HEK293 MPD ctr 2 inactive | TRPC4/MOR mod 24% | TRPC4 ctr inh 2 40% | TRPC6 inh conf 50%
CCc1cc(-c2[nH]ncc2-c2ccc3c(c2)OCO3)c(O)cc1O	TRPC6 inhibitor -5.3 | HEK293 TRPC6 ctr inactive | HEK293 MPD ctr 2 inactive | TRPC4/MOR mod inactive | TRPC4 ctr inh 2 70% | TRPC6 inh conf 65% | TRPC6 act confirm inactive
CC(C)c1ccc(/C=C2\SC(=O)N(CC(=O)NCCCn3ccnc3)C2=O)cc1	none
O=Cc1coc2ccc3ccccc3c2c1=O	none
COC(=O)c1sc(-c2ccc(Cl)cc2)cc1NC(=O)c1ccccc1C(=O)O	none
CCCc1nnc(NC(=O)C2CCN(C(=O)c3ccco3)CC2)s1	none
CC(=O)c1ccc(C(=O)N(CCN(C)C)c2nc3c(Cl)cccc3s2)cc1	none
CC(Nc1nc(-c2cccc(Br)c2)cs1)c1nc2cc(Cl)c(N3CCCCC3)cc2n1CCOCCO (stereo not given)	none
C=CCn1c(=O)c2c(nc3n2CCCN3CCc2ccc(OC)c(OC)c2)n(C)c1=O	none
CN(C)c1cc[n+](CC(=O)N2c3ccccc3Sc3ccccc32)cc1	TRPC6 inhibitor -5.03 | HEK293 TRPC6 ctr inactive | HEK293 MPD ctr 2 inactive | TRPC4/MOR mod -12.0% | TRPC4 ctr inh 2 inactive | TRPC6 inh conf 44.5% | TRPC6 act confirm inactive
O=C(c1ccccc1)N1CCN(Cc2c[nH]c3ccccc23)CC1	none
Cn1c(CNc2ccc(Cl)cc2)nnc1SCCN1CCCCC1	TRPC6 inhibitor -5.1 | HEK293 TRPC6 ctr inactive | HEK293 MPD ctr 2 inactive | TRPC4/MOR mod 18% | TRPC4 ctr inh 2 38% | TRPC6 inh conf inactive | TRPC6 act confirm inactive
CCn1cc(CN2CCC(n3nccc3NC(=O)CCOc3ccccc3)CC2)c(C)n1	none
CN(CC(=O)Nc1ccccc1Cl)C(=O)COC(=O)c1cc([N+](=O)[O-])ccc1N1CCOCC1	none
COc1ccccc1C(=O)NC(CCSC)C(=O)NCC(c1cccs1)N1CCOCC1 (stereo not given)	none
COC(=O)C1=NN(C(=O)c2cccc(Br)c2)C(O)(c2ccc(Cl)cc2)C1 (stereo not given)	TRPC4 act 100, TRPC6 activator 30 | HEK293 TRPC6 ctr 457% | HEK293 MPD ctr 2 inactive | TRPC4/MOR mod 94% | TRPC4 ctr inh 2 inactive | TRPC6 act confirm 326%
NNc1nnc2c3cc(F)ccc3n(Cc3ccccc3)c2n1	none
